{"source": "paper PMC12393906", "about": "(Molecular Therapy, 2025)", "key": {"mouse platelets [1]": {"test_system": "mouse platelets", "test": "Flow cytometry of P-selectin exposure and αIIbβ3 integrin activation", "type": "cell-based", "procedure,_shortened": "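Washed mouse platelets (2 × 10^8/mL in HEPES-Tyrode; C57BL/6 or Ero1α/β-null) were pretreated 20 min at 37°C with 0.1% DMSO vehicle or test compound. Agonist was added for 5 min at 37°C. Cells were stained 15 min with labelled anti-P-selectin or JON/A (activated αIIbβ3) and read by flow cytometry as geometric mean fluorescence intensity.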"}, "mouse platelets [2]": {"test_system": "mouse platelets", "test": "Detection of intracellular ROS", "type": "cell-based", "details": "5 μM", "procedure,_shortened": "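Platelets from C57BL/6, WT control or Ero1α/β CKO mice were pretreated 20 min at 37°C with or without 0.1% DMSO vehicle or test compound. They were loaded with 1 μM DCF for 10 min, then stimulated 5 min with thrombin or CRP, or left unstimulated. DCF fluorescence was read by flow cytometry.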"}, "mouse platelets [3]": {"test_system": "mouse platelets", "test": "CCL5/RANTES in platelet releasates", "type": "cell-based", "procedure,_shortened": "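Washed mouse platelets (5 × 10^8 cells/mL) were pretreated 20 min at 37°C with 0.1% DMSO vehicle or test compound. They were then stimulated 10 min with 0.01 U/mL thrombin or 0.05 μg/mL CRP. CCL5/RANTES in the collected supernatant was quantified by ELISA.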"}, "mouse blood": {"test_system": "mouse blood", "test": "Flow chamber assay on collagen-coated surfaces under arterial shear", "type": "cell-based", "details": "5 μM, 50 dyne/cm^2", "procedure,_shortened": "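Plates were coated with fibrillar type 1 collagen (100 μg/mL, 1 h, 37°C) and washed with PBS/0.05% BSA. ACD-anticoagulated blood was treated 15 min at 37°C with 0.1% DMSO vehicle or 5 μM test compound, then labelled with 1 μM DiOC6 for 5 min. After adding 6 mM CaCl2 and 3 mM MgCl2, blood was perfused at 50 dyne/cm2 (mouse blood: 2 min). Surface coverage and thrombus volume were measured by epifluorescence.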"}, "mouse platelets [4]": {"test_system": "mouse platelets", "test": "Ca2+ mobilization", "type": "cell-based", "details": "thrombin, A23187 or thapsigargin", "procedure,_shortened": "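Mouse platelets were preincubated 20 min with vehicle (0.1% DMSO) or test compound, then loaded with FLIPR Ca2+ 5 dye for 30 min at 37°C in the dark. Release was triggered by 0.02 U/mL thrombin, 0.5 μM A23187 or 5 μM thapsigargin, and influx by adding 2 mM CaCl2. Fluorescence was read at ex 485/em 525 nm and reported as area under the curve (RFU).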"}, "C57BL/6 mice [5]": {"test_system": "C57BL/6 mice", "test": "Complete blood counts after intravenous injection", "type": "in vivo, mouse", "details": "iv 0.3 μg/g BW; 10 min and 8 h after injection"}, "C57BL/6 mice [6]": {"test_system": "C57BL/6 mice", "test": "Intravital microscopy, laser-induced cremaster arteriolar injury", "type": "in vivo, mouse", "details": "iv 0.3 μg/g BW 10 min before IVM", "procedure,_shortened": "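Male mice (8–12 weeks) were anaesthetised with ketamine/xylazine ip. The cremaster was exteriorised and superfused with 37°C bicarbonate-buffered saline. Vehicle (1% DMSO) or test compound (0.3 μg/g BW) was given iv, and 10 min later DyLight 649 anti-CD42c (0.1 μg/g BW) was given. Laser ablation injured 3–4 arterioles per mouse. Median integrated platelet fluorescence was tracked over time, using […] per group.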"}}}
{"smiles": "O=C(O)c1cc(N2N=C(C(F)(F)F)/C(=C/c3ccc(-c4ccccc4)o3)C2=O)ccc1Cl", "note": "[EN460]", "values": [{"measurement": "P-selectin exposure and αIIbβ3 integrin activation", "setting": "mouse platelets [1]; 1-5 µM, low agonist: 0.01 U/mL thrombin, 0.025 μg/mL CRP, 0.5 μM U46619, 0.5 μM A23187, concentration-dependent", "result": "inhibited"}, {"measurement": "P-selectin exposure and αIIbβ3 integrin activation", "setting": "mouse platelets [1]; 2.5 or 5 μM, high agonist: thrombin 0.1 U/mL or CRP 0.2 μg/mL, weaker effect", "result": "still observed"}, {"measurement": "P-selectin exposure and αIIbβ3 integrin activation in resting platelets", "setting": "mouse platelets [1]; M6766 5 μM, EN460 2.5 or 5 μM, no agonist", "result": "appeared to enhance both events"}, {"measurement": "agonist-induced DCF signal (ROS)", "setting": "mouse platelets [2]; after thrombin", "result": "reduced the signal"}, {"measurement": "ROS production in resting platelets", "setting": "mouse platelets [2]; no agonist", "result": "moderately increased ROS production"}, {"measurement": "CCL5 secretion in resting and activated platelets", "setting": "mouse platelets [3]; 5 μM", "result": "appeared to increase CCL5 secretion"}, {"measurement": "CCL5 secretion from activated platelets", "setting": "mouse platelets [3]; various concentrations (1-5 μM), thrombin", "result": "inhibits CCL5 secretion"}, {"measurement": "surface coverage and volume of platelet thrombi", "setting": "mouse blood", "result": "significantly reduced"}, {"measurement": "Ca2+ release and influx", "setting": "mouse platelets [4]; 0.25 or 0.5 μM", "result": "no or minimal inhibition"}, {"measurement": "Ca2+ release and influx", "setting": "mouse platelets [4]; 1 or 2.5 μM", "result": "significantly reduced both Ca^2+ release and influx"}, {"measurement": "complete blood counts (CBCs)", "setting": "C57BL/6 mice [5]", "result": "did not alter CBCs"}, {"measurement": "initial platelet adhesion at sites of laser injury", "setting": "C57BL/6 mice [6]", "result": "without affecting initial platelet adhesion"}, {"measurement": "platelet accumulation at sites of laser injury", "setting": "C57BL/6 mice [6]", "result": "significantly inhibited platelet accumulation"}]}
